Results: ChEMBL document CHEMBL1129543, “Synthesis and evaluation of N-(phenylacetyl)trifluoromethanesulfonamides as anticonvulsant agents” (J Med Chem, 1996)

Legend:
Mus musculus [1] = assay: Median effective dose was evaluated by subcutaneous pentylenetetrazole seizure test through intraperitoneal administration; assay type: functional
Summary of the method: (§1)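 Phase II in mice, ip dosing in 30% PEG 400. Groups of 6-12 mice per dose until at least three points fall in 10-90% protection. […] MES: 50 mA, 0.2 s corneal. scMet: pentylenetetrazol 85 mg/kg sc.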

Mus musculus [2] = assay: Anti-seizure activity was evaluated by Subcutaneous pentylenetetrazole seizure test at dose 300 mg/kg after 4.0 hours; ++ denotes antiseizure activity; assay type: functional, organism-based; set-up: dose 300 mg/kg
Summary of the method: (§2)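 Phase I screen in mice: ip dosing at 30, 100, 300 and 600 mg/kg in 30% PEG 400, read 0.5 h and 4 h after. Pentylenetetrazol given sc at CD97 (85 mg/kg). Protection means no clonic spasm of at least 5 s over 30 min. Scored ++++ to + for 30 to 600 mg/kg.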

Mus musculus [3] = assay: Anti-seizure activity was evaluated by Neurologic toxicity (rotarod test) at dose 300 mg/kg after 0.5 hours; ++ denotes antiseizure activity; assay type: functional, organism-based; set-up: dose 300 mg/kg
Summary of the method: (§3)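 Phase I neurotoxicity in mice by rotorod ataxia test. Compound given ip at 30, 100, 300 or 600 mg/kg in 30% PEG 400, read 0.5 h and 4 h after. Scored ++++ to + for toxicity at 30 to 600 mg/kg; - means no toxicity.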

Rattus norvegicus [4] = species on record: Rattus norvegicus; assay: Protective index (TD50/ED50) was determined against MES induced seizure in rat.; assay type: functional
Summary of the method: (§4)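 Oral dosing in 30% PEG 400: phase IV in mice (0.01 mL/g), phase VI in Sprague-Dawley rats (0.004 mL/g). ED50/TD50 found as in phase II, at the stated time of peak effect. MES current 50 mA in mice, 150 mA in rats. Toxicity by rotorod in mice; positional sense, gait and stance in rats. PI = TD50/ED50.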

Mus musculus [5] = assay: Anti-seizure activity was evaluated by Maximal electroshock seizure (MES) test at dose 300 mg/kg after 0.5 hours; ++ denotes antiseizure activity; assay type: functional, organism-based; set-up: dose 300 mg/kg
Summary of the method: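 Phase I screen in mice: ip injection at 30, 100, 300 and 600 mg/kg in 30% PEG 400 (0.01 mL/g). Test run 0.5 h and 4 h after dosing. 60-Hz AC, 50 mA, via corneal electrodes for 0.2 s. Protection means abolition of hind-leg tonic extension. Scored ++++ to + for activity at 30 to 600 mg/kg.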

Mus musculus [6] = species on record: Mus musculus; assay: Time to peak activity was evaluated by Maximal electroshock seizure test in hours; assay type: functional
Mus musculus [7] = species on record: Mus musculus; assay: Time to peak toxicity was evaluated by Maximal electroshock seizure test in hours; assay type: functional
Mus musculus [8] = assay: Anti-seizure activity was evaluated by Neurologic toxicity (rotarod test) at dose 600 mg/kg after 4.0 hours; + denotes neurotoxicity; assay type: functional, organism-based; set-up: dose 600 mg/kg; summary of the method: as §3
Mus musculus [9] = assay: Median toxic dose was evaluated by […] through intraperitoneal administration; assay type: functional
Mus musculus [10] = assay: (§5) Median effective dose was evaluated by Maximal electroshock seizure test through intraperitoneal administration; assay type: functional; conditions: ip
Summary of the method: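 Phase II in mice, ip dosing in 30% PEG 400. Groups of 6-12 mice per dose until at least three points fall in 10-90% protection.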

Rattus norvegicus [11] = species on record: Rattus norvegicus; assay: Protective index (TD50/ED50) was determined against scMet induced seizure in rat.; assay type: functional; summary of the method: as §4
Rattus norvegicus [12] = assay: […] was evaluated by Neurologic toxicity (rotarod test) in Rats by oral administration; assay type: functional
Mus musculus [13] = assay: Anti-seizure activity was evaluated by Neurologic toxicity (rotarod test) at dose 600 mg/kg after 0.5 hours; + denotes neurotoxicity; assay type: functional, organism-based; set-up: dose 600 mg/kg; summary of the method: as §3
Rattus norvegicus [14] = species on record: Rattus norvegicus; assay: Induction of cytochrome P-450 enzyme was evaluated in units of nmol of enzyme/mg liver of chronic treated rats
Rattus norvegicus [15] = assay: Time to peak effect in Rats was evaluated by Maximal electroshock seizure (MES) test in hours by oral administration; assay type: functional
Summary of the method: (§6)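 Oral dosing in 30% PEG 400: phase IV in mice (0.01 mL/g), phase VI in Sprague-Dawley rats (0.004 mL/g). ED50/TD50 found as in phase II, at the stated time of peak effect. MES current 50 mA in mice, 150 mA in rats. PTZ sc 85 mg/kg in mice, 70 mg/kg in rats. Toxicity by rotorod in mice; positional sense, gait and stance in rats. PI = TD50/ED50.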

Rattus norvegicus [16] = assay: Time to peak effect in Rats was evaluated by Neurologic toxicity (rotarod test) in hours by oral administration; assay type: functional
Rattus norvegicus [17] = species on record: Rattus norvegicus; assay: zInduction of NADPH cytochrome C reductase enzyme was evaluated in units of nmol/min per mg liver of chronic treated rats; assay type: functional
Summary of the method: (§7)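 Rats (eight per group) given 6 mg/kg po daily, then kept on the same regimen 2 more days. Weights taken on day 7. On day 8 rats decapitated; livers perfused with 0.9% NaCl, weighed and homogenized in 0.25 M sucrose. Microsomal assays per Franklin and Estabrook. Values given as average and deviation.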

Mus musculus [18] = assay: […] was evaluated by Neurologic toxicity (rotarod test) in mice by oral administration; assay type: functional; summary of the method: as §6
Rattus norvegicus [19] = assay: Time to peak effect in Rats was evaluated by Subcutaneous pentylenetetrazole seizure test in hours by oral administration; assay type: functional; summary of the method: as §6
Mus musculus [20] = assay: Inhibition of picrotoxin-induced seizures in mice by ip administration up to 300 mg/kg (d=No protection); assay type: functional, organism-based; set-up: dose 300 mg/kg
Summary of the method: (§8)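 Phase V differentiation in mice: test drug given ip at time of peak therapeutic effect, then the CD₉₇ of each convulsant (picrotoxin, bicuculline, strychnine) given ip as a 0.5% solution; observation 30 min for bicuculline and strychnine, 45 min for picrotoxin. Drug in 30% PEG 400, 0.01 mL/g. ED₅₀ with 95% confidence intervals from ≥3 points in the 10-90% protection range, groups of 6-12 mice.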

Mus musculus [21] = assay: Median lethal dose was evaluated by mortality after 24 hr through ip injection administration; d= Hypnosis and death occurred; assay type: ADME, organism-based; conditions: in vivo
Summary of the method: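 Mice were dosed ip in 30% PEG 400. Mortality was scored 24 h after injection in groups of eight. The 24-h LD₅₀ was derived as for the ED₅₀/TD₅₀, with 95% confidence intervals.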

Rattus norvegicus [22] = species on record: Rattus norvegicus; assay: Induction of p-nitroanisole-O-dimethylase enzyme was evaluated in units of nmol/min per mg liver of chronic treated rats; assay type: functional; summary of the method: as §7
Mus musculus [23] = species on record: Mus musculus; assay: Median hypnotic dose was evaluated by loss of righting reflex; assay type: functional
Mus musculus [24] = assay: Median Effective dose was evaluated by Maximal electroshock seizure (MES) test in mice by oral administration; assay type: functional
Mus musculus [25] = assay: Anti-seizure activity was evaluated by Subcutaneous pentylenetetrazole seizure test at dose 600 mg/kg after 0.5 hours; + denotes neurotoxicity; assay type: functional, organism-based; set-up: dose 600 mg/kg; summary of the method: as §2
Mus musculus [26] = assay: as §5; assay type: functional; conditions: ip; summary of the method: as §1; remark: listed apart in the source
Rattus norvegicus [27] = species on record: Rattus norvegicus; assay: Total body weight up to 7th day was evaluated in grams of chronic treated rats; assay type: functional; summary of the method: as §7
Mus musculus [28] = species on record: Mus musculus; assay: Anti-seizure activity was evaluated by Neurologic toxicity (rotarod test) after 4.0 hours; - denotes no antiseizure activity; assay type: functional, organism-based; summary of the method: as §3
Rattus norvegicus [29] = assay: Median Effective dose was evaluated by Subcutaneous pentylenetetrazole seizure test in Rats by oral administration up to 40 mg/kg; b=no protection; assay type: functional, organism-based; set-up: dose 40 mg/kg; summary of the method: as §6
Rattus norvegicus [30] = assay: The loss of righting reflex time was evaluated in chronic treated rats by hexobarbital injection at a hypnotic dose 100 mg/kg; assay type: functional
Summary of the method: (§9)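 Rats, eight per group, dosed po daily: vehicle for 4 days then 6 mg/kg on day 5 (acute), or 6 mg/kg daily for 5 days (chronic). Hexobarbital 100 mg/kg ip on day 6. Loss-of-righting-reflex time recorded to the nearest minute; group mean taken.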

Mus musculus [31] = assay: Inhibition of seizures induced in mice by a convulsant dose of strychnine through ip administration; assay type: functional; summary of the method: as §8
Mus musculus [32] = assay: Inhibition of seizures induced in mice by a convulsant dose of up to 300 mg/kg; d= No protection; assay type: functional, organism-based; set-up: dose 300 mg/kg
Summary of the method: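 Convulsant (bicuculline, picrotoxin, strychnine or PTZ) given at CD97 as a 0.5% solution. Observed 30 min (45 min for picrotoxin). PI uses ip mouse TD50.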

Rattus norvegicus [33] = species on record: Rattus norvegicus; assay: Total liver Protein up to 7th day was evaluated in mg/liver of chronic treated rats; assay type: functional; summary of the method: as §7
Mus musculus [34] = assay: Time to peak effect in mice was evaluated by Subcutaneous pentylenetetrazole seizure test in hours by oral administration; assay type: functional; summary of the method: as §6
Mus musculus [35] = assay: Time to peak effect in mice was evaluated by Maximal electroshock seizure (MES) test in hours by oral administration; assay type: functional; summary of the method: as §6
Mus musculus [36] = assay: Median Effective dose was evaluated by Subcutaneous pentylenetetrazole seizure test in mice by oral administration; assay type: functional
Rattus norvegicus [37] = assay: Median Effective dose was evaluated by Maximal electroshock seizure (MES) test in Rats by oral administration; assay type: functional
Mus musculus [38] = assay: Time to peak effect in mice was evaluated by Neurologic toxicity (rotarod test) in hours by oral administration; assay type: functional; summary of the method: as §6
Rattus norvegicus [39] = assay: The loss of righting reflex time was evaluated in acute control rats by hexobarbital injection at a hypnotic dose 100 mg/kg; assay type: functional; summary of the method: as §9

COc1ccc(CC(=O)NS(=O)(=O)C(F)(F)F)cc1
ED50 (Mus musculus [1]): 53 mg/kg | Activity (Mus musculus [2]): Antiseizure activity | Activity (Mus musculus [3]): Antiseizure activity | PI (Rattus norvegicus [4]): 17 | Activity (Mus musculus [5]): Antiseizure activity | TPE (Mus musculus [6]): 2 | TPE (Mus musculus [7]): 0.5 | Activity (Mus musculus [8]): Antiseizure activity | TD50 (Mus musculus [9]): 557 mg/kg | ED50 (Mus musculus [10]): 33 mg/kg | PI (Rattus norvegicus [11]): 10

O=C(Cc1ccccc1)NS(=O)(=O)C(F)(F)F
TD50 (Rattus norvegicus [12]): 40 mg/kg | ED50 (Mus musculus [1]): 10 mg/kg | Activity (Mus musculus [13]): Antiseizure activity | Induction (Rattus norvegicus [14]): 0.41 | TPE (Rattus norvegicus [15]): 8 h | PI (Rattus norvegicus [4]): 53 | TPE (Rattus norvegicus [16]): 24 h | Induction (Rattus norvegicus [17]): 109.9 | TD50 (Mus musculus [18]): > 1000 mg/kg | TPE (Rattus norvegicus [19]): 8 h | ED50 (Mus musculus [20]): No protection | TPE (Mus musculus [6]): 6 | LD50 (Mus musculus [21]): No protection | Induction (Rattus norvegicus [22]): 0.36 | HD50 (Mus musculus [23]): 522 mg/kg | TPE (Mus musculus [7]): 24 | ED50 (Mus musculus [24]): 8.4 mg/kg | Activity (Mus musculus [25]): Antiseizure activity | ED50 (Mus musculus [26]): 6.2 mg/kg | Weight (Rattus norvegicus [27]): 128.8 | Activity (Mus musculus [28]): No activity | ED50 (Rattus norvegicus [29]): No protection | Sleep time (Rattus norvegicus [30]): 51 | ED50 (Mus musculus [31]): 56 mg/kg | ED50 (Mus musculus [32]): No protection | Protein (Rattus norvegicus [33]): 40.4 | TPE (Mus musculus [34]): 8 h | TD50 (Mus musculus [9]): 329 mg/kg | TPE (Mus musculus [35]): 8 h | ED50 (Mus musculus [36]): 60 mg/kg | ED50 (Rattus norvegicus [37]): 6.1 mg/kg | PI (Rattus norvegicus [11]): 34 | TPE (Mus musculus [38]): 24 h | Sleep time (Rattus norvegicus [39]): 33
